# H69AR growth 86K: growth inhibitors of human H69AR lung tumor cells | H69AR lung tumor viability, ATP luminescence, 72 h; hits give low values | viability, % at 10 µM | 85,000 compounds, 6% hits;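 active = viability at or below 40%; inactive = viability above 40%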;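 note: multidrug resistant small cell line overexpressing MRP-1 efflux transporter; 100% = mean luminescence of untreated control wells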
# HCT116 bCat-KO: beta-catenin-lacking colon tumor cell growth suppression | HCT116 beta-catenin knockout viability, CellTiter-Glo, 60 h; hits give low values | viability, % at 10 µM | 140,000 compounds, 1.5% hits | AID 818;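 active = viability at or under a set limit, the compound median less 4 SD, cut at about 6% in these data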;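 note: 0% = Hyamine 1622 control at 20 µM and 100% = untreated cell control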
# HUVEC inhibit: inhibitors of human endothelial cell proliferation; HUVEC proliferation, CellTiter-Glo luminescence, 72 h; hits give low values; AID 648; viability, % at 10 µM (by protocol); 86,000 compounds, 1.1% hits;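 active = viability at or below 30%; inactive = viability above 30%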;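 note: 100% = median luminescence of DMSO-only cell control wells on each plate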
# HCT116 PTEN-null: growth suppressors of cells with PTEN tumor suppressor deletion | 140,000 compounds, 1.2% hits | viability, % at 10 µM | HCT116 PTEN-null viability, CellTiter-Glo, 60 h; hits give low values;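 active = viability at or below a set limit, 4 SD under the median of all tested compounds, cut at about 3.7% in these data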;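 note: PTEN knockout HCT116 line with beta catenin targeted HCT116 as companion control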
# Fibroblast inh: blocks proliferation of human lung fibroblasts. LL 47 human lung fibroblast viability, ATP luminescence; hits give low values. viability, % at 10 µM. 85,000 compounds, 1.1% hits. AID 719;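 active = viability at or below 50% in the single dose screen; inactive = viability above 50%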;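 note: compound exposure lasted 72 h before the ATP readout; 100% = median luminescence of untreated cell-only wells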
#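 Material: human lung fibroblast line LL 47, low passage; Evaluation: viability percentage against median untreated-cell control; Buffer or medium: 15% FBS in IMEM; Incubation: 72 h compound exposure at 37 °C after overnight plating; Dosing: 0.1% DMSO in all compound wells; Measured by: CellTiter-Glo luminescence.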
# * marks the source's active call; other numbers are inactive results; · = no result given. Many of the other results were omitted from the sample, so hits are more common in it than they were.
SMILES,H69AR growth 86K,HCT116 bCat-KO,HUVEC inhibit,HCT116 PTEN-null,Fibroblast inh
CCOC(=O)c1cc(NC(=O)Nc2nccs2)c(C)nc1C,·,88,·,100,·
Cn1c(C(=O)N2CCCC(C(=O)NCc3cccs3)C2)cc2sccc21 (stereo unspecified),88,85,89,90,93
Nc1ccc2c(c1)sc1ccccc12,·,94,·,99,·
Cc1ccc(NC(=O)C2CCCN2S(=O)(=O)c2ccc3c(c2)n(C)c(=O)c(=O)n3C)cc1C (stereo unspecified),·,85,·,88,·
COC(=O)[C@@]1(Cc2ccc(OC)cc2)[C@@H]2C(=CC(=O)[C@H]2CC(=O)C(=O)N(C)C)CN1C(=O)c1ccccc1,·,2.2*,·,2.5*,·
COc1ccc(N2C(N)=C(C#N)C(c3cccnc3)C3=C2CC(C)(C)CC3=O)cc1 (stereo unspecified),18*,69,65,67,80
CCOC(=O)C1=C(C)NC(C)=C(C(=O)OC)C1c1cccc([N+](=O)[O-])c1 (stereo unspecified),92,87,78,87,95
CCOC(=O)C1CCN(CC(=O)Nc2c(C(=O)OC)[nH]c3ccccc23)CC1,1.9*,75,103,85,102
CCC(C)Sc1nc2c(c(=O)[nH]c(=O)n2C)n1Cc1ccccc1Cl (stereo unspecified),59,·,95,·,95
Cc1ccc(NC(=O)Nc2nnc(CSCCOc3ccc(Cl)cc3)s2)cc1,·,81,·,98,·
CCN1C/C(=C/c2cccc([N+](=O)[O-])c2)C(=O)/C(=C/c2cccc([N+](=O)[O-])c2)C1,·,1.7*,·,1.6*,·
O=C(CSc1nc(-c2ccco2)cc(C(F)(F)F)n1)NC1CCCC1,90,95,100,91,94
O=C1CCCc2c1[nH]c1ccc(Cl)cc21,107,87,19*,94,97
COc1ccc(-c2nc3c4c(ncn3n2)-c2ccccc2CC42CCCC2)cc1,·,74,·,66,·
Cn1c(-c2sc3cc(C(F)(F)F)cnc3c2-c2cccnc2)n[nH]c1=S,32*,86,105,89,100
Cc1ccc(-c2nnc(SCC(=O)Nc3ccccc3N3CCOCC3)o2)cc1,95,97,106,93,96
COc1cc(C(=O)N/N=C(\c2ccccc2)c2ccccn2)cc(OC)c1OC,·,4.8*,·,3.8*,·
COc1cccc(N2CCN(S(=O)(=O)c3ccc4nc(-c5ccccc5)[nH]c4c3)CC2)c1,13*,81,60,90,97
Cc1ccc(C)c(N2C(=O)c3cc(N4CCOCC4)c([N+](=O)[O-])cc3C2=O)c1,·,92,·,89,·
Cc1c(C(=O)NC2CCCc3ccccc32)oc2ccc(S(=O)(=O)N3CCCCC3)cc12 (stereo unspecified),·,58,·,57,·
CC(C)Cn1c(=O)c(C(=O)Nc2ccncc2)c(O)c2ccccc21,9.8*,·,62,·,65
CCOc1cc2[nH]c(=S)n(CCc3ccc(OC)c(OC)c3)c(=O)c2cc1OCC,3.0*,20,16*,36,17*
COc1cc2c(cc1NC(=O)c1cccnc1)oc1ccccc12,35*,88,64,85,84
O=S1(=O)Nc2c(ccc3cccnc23)-c2ccccc21,·,4.7*,·,2.3*,·
Clc1ccc(N=c2ssnc2Cl)cc1,1.9*,86,67,80,84
SMILES,H69AR growth 86K,HCT116 bCat-KO,HUVEC inhibit,HCT116 PTEN-null,Fibroblast inh
CCOC(=O)c1c(NC(=O)CSc2nnnn2-c2ccc3c(c2)OCO3)sc(C)c1C,60,92,84,89,92
c1ccc(-c2cc3c(ccc4nonc43)nn2)cc1,101,87,94,86,·
CCO/C=C/C(O)(CNC(=O)c1ccc(C(C)(C)C)cc1)C(F)(F)F (stereo unspecified),·,90,·,83,·
Cc1ccc2nc(NC(=O)c3ccc(-c4nc5ccccc5s4)s3)sc2c1,·,4.7*,·,2.5*,·
CC(C)[C@H](NC(=O)NCCc1ccc(F)cc1)C(=O)O,92,11,103,12,96
CSc1nnc(-c2sc3cc(C(F)(F)F)cnc3c2-c2ccccc2)n1C,25*,21,65,27,60
Cc1cc(CN2CCN(CCC#N)CC2)c(O)c(C2(C)CCCCC2)c1,38*,73,95,83,95
Cc1ccccc1-n1nc2c(c1NC(=O)c1cc3ccccc3oc1=O)CS(=O)(=O)C2,4.2*,99,92,90,88
O=C(Nc1ccc(F)cc1)Nc1nnc(-c2ccncc2)s1,·,32,·,20,·
Cc1ccc(NC2=C/C(=N/S(=O)(=O)c3cccs3)c3ccccc3C2=O)cc1C,·,85,·,88,·
O=C(Cn1nnc(-c2ccccc2)n1)OCc1ccccc1,·,91,·,104,·
O=C(NCc1ccco1)c1cnc2ccccn2c1=O,94,103,89,107,93
CCn1cc([N+](=O)[O-])c(C(=O)Nc2ccn(Cc3ccccc3)n2)n1,·,105,·,97,·
Cc1ccc2oc(-c3cccc(NC(=O)c4cc(-n5cnnc5)ccc4Cl)c3)nc2c1,11*,88,58,94,51
COc1ccc(NC(=O)Cn2ncc(Cl)c(Cl)c2=O)cc1S(=O)(=O)N1CCOCC1,·,0.9*,·,0.6*,·
COC(=O)Nc1ccc(S(=O)(=O)N2CCCC(C(=O)NC3CCS(=O)(=O)C3)C2)cc1 (stereo unspecified),·,87,·,99,·
CC(C)N1C(=O)C(Cc2nc3ccccc3c(=O)n2-c2ccccc2)c2ccccc21 (stereo unspecified),·,62,·,66,·
O=C(Nc1cccc(Cl)c1)Nc1cc(S(=O)(=O)N2CCCCC2)ccc1Cl,·,3.9*,·,2.4*,·
CC1CCC(C(C)C)C(OC(=O)CSc2nc(N)cc(=O)[nH]2)C1 (stereo unspecified),76,73,99,77,95
C=CCc1cccc(/C=N/NC(=O)CCC(=O)Nc2ccc(F)cc2)c1O,·,8,·,11,·
CC1CCc2c(sc3nc(CN4CCN(S(=O)(=O)c5ccccc5[N+](=O)[O-])CC4)[nH]c(=O)c23)C1 (stereo unspecified),·,75,·,85,·
CCCOC(=O)c1ccc(NC(=O)C(CC)CC)cc1,·,97,·,93,·
O=C(COc1ccccc1)N(CCc1ccccc1)c1nc(-c2ccc(F)cc2)cs1,·,70,·,71,·
CCC(CC)COC(=O)C(C#N)c1nc2ccccc2nc1N1CCN(CC)CC1 (stereo unspecified),79,41,3.2*,43,97
O=C(CN(c1cccc(Cl)c1)S(=O)(=O)c1ccc(Cl)cc1)N1CCc2ccccc2C1,·,66,·,65,·
CC(=O)c1cccc(NC(=O)Cc2ccc3c(c2)CCCC3)c1,·,97,·,99,·
CC12CCC(=O)N1C(C(=O)OCC(=O)Nc1cc(S(=O)(=O)N3CCCCC3)ccc1Cl)CS2 (stereo unspecified),·,90,·,84,·

# Bioassay records from PubChem BioAssay.
